# Measured values taken from article PMC8278208 (Toxicology Reports, 2021).
# Columns and labels:
# [1] = Cell viability, resazurin assay, K562/Dox; assay type: cell-based, human; conditions: human
# In short: (§1)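 Cells seeded at 5×10^4 cells mL⁻¹ and exposed to a range of test compound concentrations for 48, 72 and 96 h. Resazurin solution (0.1 mg mL⁻¹) was then added, followed by a further 4 h incubation. Fluorescence was read at ex 570/em 590 nm. % viability = (F treated/F untreated control) × 100. Three independent experiments, mean ± S.E.; Student's t-test versus untreated control, p<0.05.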
# [2] = tested on: doxorubicin-resistant K562/Dox (P-glycoprotein-overexpression) leukemia cells; test: Cell viability, resazurin assay, K562/Dox; assay type: cell-based, human; conditions: K562/Dox, 48, 72, and 96 h
# In short: as §1
# [3] = biological target: human serum albumin (HSA) (Homo sapiens, UniProt P02768); test: Fluorescence quenching of HSA by 4-HBA or VA; assay type: binding; conditions: for fluorescence quenching mechanism: from temperature dependence of Ksv and Kq; for quenching rate constant Kq ± SE: τ0 5 ns; for enthalpy change ΔH / entropy change ΔS: from Kb at 298 and 310 K
# Sequence of human serum albumin (HSA) (P02768 25-609): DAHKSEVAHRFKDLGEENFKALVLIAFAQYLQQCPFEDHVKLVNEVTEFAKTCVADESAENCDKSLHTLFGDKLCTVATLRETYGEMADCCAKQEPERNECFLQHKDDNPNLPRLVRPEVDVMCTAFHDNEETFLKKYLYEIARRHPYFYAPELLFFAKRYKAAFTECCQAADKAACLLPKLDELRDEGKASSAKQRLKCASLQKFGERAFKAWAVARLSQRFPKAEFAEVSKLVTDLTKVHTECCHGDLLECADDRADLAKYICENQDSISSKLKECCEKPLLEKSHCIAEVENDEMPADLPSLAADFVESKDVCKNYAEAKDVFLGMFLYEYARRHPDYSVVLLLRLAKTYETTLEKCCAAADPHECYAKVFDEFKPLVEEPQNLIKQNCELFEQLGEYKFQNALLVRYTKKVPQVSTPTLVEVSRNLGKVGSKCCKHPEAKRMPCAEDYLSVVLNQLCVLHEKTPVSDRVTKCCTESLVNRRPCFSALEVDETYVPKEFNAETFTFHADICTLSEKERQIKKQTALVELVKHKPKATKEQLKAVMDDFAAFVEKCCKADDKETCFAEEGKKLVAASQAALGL
# In short: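 HSA (1 μM) in PBS was titrated with test compound to final 0–10,000 μM. Intrinsic fluorescence was recorded at ex 280 nm, em 290–500 nm, slits 5 nm, 1.0 cm cell, at 298 and 310 K and pH 6, 7.4 and 8. Intensity at 342 nm was fitted by Stern–Volmer (τ0 5 ns) for KSV/Kq and by double-log plot for Kb and n. ΔH, ΔS and ΔG were derived from these fits.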
# K562 cancer cells = test: Cell morphological observation by light microscope, K562; assay type: cell-based, human; conditions: high concentrations (10 mM shown at 72 h), also at 48 and 96 h
# [4] = tested on: doxorubicin-sensitive K562 leukemia cells; test: Cell viability, resazurin assay, K562; assay type: cell-based, human; conditions: for cell viability percentage vs control group: K562, 48, 72, and 96 h
# In short: as §1
# [5] = Cell viability, resazurin assay, K562; assay type: cell-based, human; conditions: human, K562 cells (doxorubicin-sensitive leukemia)
# In short: as §1
# [6] = 0.01, 0.05, 0.1, 0.5, 1, and 5 mM
# [7] = 298 and 310 K, pHs 7.4, 6.0 and 8.0
smiles,measurement,setting,value
"O=C(O)c1ccc(O)cc1 [4-HBA, 4-Hydroxybenzoic acid]","viability at 48 h, 10 mM",[1],75.4 ± 8.61%
same,"viability at 72 h, 10 mM",[1],70.4 ± 5.21%
same,"viability at 96 h, 10 mM",[1],66.3 ± 7.67%
same,cell viability percentage vs control group,[2]; [6],did not significantly change
same,concentrations at which fluorescence intensity of HSA decreased,[3]; [7],"5–10,000 μM"
same,concentrations at which fluorescence intensity of HSA decreased,"[3]; PBS pH 7.4, 298 K, 1 μM HSA","5–10,000 μM"
same,fluorescence quenching mechanism,[3],static quenching mechanism
same,Gibbs binding free energy change ΔG,"[3]; pH 6.0, 298 K",-17.48 kJ/mol
same,Stern-Volmer quenching constant KSV ± SE,"[3]; pH 6.0, 298 K",4.4982 ± 2.10 × 10^3 L mole^−1
same,number of binding site n ± SE,"[3]; pH 6.0, 298 K",0.8623 ± 0.05
same,quenching rate constant Kq ± SE,"[3]; pH 6.0, 298 K",0.8996 ± 0.42 × 10^12 L. mole^−1 s^−1
same,Gibbs binding free energy change ΔG,"[3]; pH 6.0, 310 K",-15.77 kJ/mol
same,Stern-Volmer quenching constant KSV ± SE,"[3]; pH 6.0, 310 K",4.2857 ± 0.93 × 10^3 L mole^−1
same,number of binding site n ± SE,"[3]; pH 6.0, 310 K",0.9016 ± 0.06
same,quenching rate constant Kq ± SE,"[3]; pH 6.0, 310 K",0.8572 ± 0.19 × 10^12 L. mole^−1 s^−1
same,enthalpy change ΔH,[3]; pH 6.0,-59.83 kJ/mol
same,entropy change ΔS,[3]; pH 6.0,−142.12 J. mol^−1 K^−1
same,Gibbs binding free energy change ΔG,"[3]; pH 7.4, 298 K",-11.52 kJ/mol
same,Stern-Volmer quenching constant KSV ± SE,"[3]; pH 7.4, 298 K",3.0657 ± 1.18 × 10^3 L mole^−1
same,number of binding site n ± SE,"[3]; pH 7.4, 298 K",0.6130 ± 0.05
same,quenching rate constant Kq ± SE,"[3]; pH 7.4, 298 K",0.6131 ± 0.24 × 10^12 L. mole^−1 s^−1
same,Gibbs binding free energy change ΔG,"[3]; pH 7.4, 310 K",-9.89 kJ/mol
same,Stern-Volmer quenching constant KSV ± SE,"[3]; pH 7.4, 310 K",2.7164 ± 0.27 × 10^3 L mole^−1
same,number of binding site n ± SE,"[3]; pH 7.4, 310 K",0.7235 ± 0.05
same,quenching rate constant Kq ± SE,"[3]; pH 7.4, 310 K",0.5433 ± 0.05 × 10^12 L. mole^−1 s^−1
same,enthalpy change ΔH,[3]; pH 7.4,-51.96 kJ/mol
same,entropy change ΔS,[3]; pH 7.4,−135.72 J. mol^−1 K^−1
same,Gibbs binding free energy change ΔG,"[3]; pH 8.0, 298 K",-15.16 kJ/mol
same,Stern-Volmer quenching constant KSV ± SE,"[3]; pH 8.0, 298 K",1.8046 ± 0.51 × 10^3 L mole^−1
same,number of binding site n ± SE,"[3]; pH 8.0, 298 K",0.8005 ± 0.11
same,quenching rate constant Kq ± SE,"[3]; pH 8.0, 298 K",0.3609 ± 0.10 × 10^12 L. mole^−1 s^−1
same,Gibbs binding free energy change ΔG,"[3]; pH 8.0, 310 K",-14.15 kJ/mol
same,Stern-Volmer quenching constant KSV ± SE,"[3]; pH 8.0, 310 K",1.4572 ± 0.25 × 10^3 L mole^−1
same,number of binding site n ± SE,"[3]; pH 8.0, 310 K",1.0784 ± 0.29
same,quenching rate constant Kq ± SE,"[3]; pH 8.0, 310 K",0.2914 ± 0.05 × 10^12 L. mole^−1 s^−1
same,enthalpy change ΔH,[3]; pH 8.0,-40.42 kJ/mol
same,entropy change ΔS,[3]; pH 8.0,−84.76 J. mol^−1 K^−1
same,morphological changes in treated cells,K562 cancer cells,"rough cells, shrinking cells, irregular shape cells, and membrane blebbing"
same,cell viability percentage,"[4]; K562, 10 mM, 48 h",did not significantly change
same,cell viability percentage vs control group,[4]; [6],did not significantly change
same,"viability at 72 h, 10 mM",[5],90.3 ± 0.96%
same,"viability at 96 h, 10 mM",[5],87.6 ± 1.01%
"COc1cc(C(=O)O)ccc1O [VA, 4-hydroxy-3-methoxybenzoic acid]","viability at 48 h, 5 mM",[1],75.3 ± 6.23%
same,"viability at 48 h, 10 mM",[1],53.5 ± 10.7%
same,"viability at 72 h, 5 mM",[1],70.7 ± 11.1%
same,"viability at 72 h, 10 mM",[1],41 ± 5.78%
same,"viability at 96 h, 5 mM",[1],65.5 ± 2.36%
same,"viability at 96 h, 10 mM",[1],35.9 ± 3.61%
same,cell viability percentage vs control group,"[2]; 0.01, 0.05, 0.1, 0.5, and 1 mM",did not significantly change
same,concentrations at which fluorescence intensity of HSA decreased,[3]; [7],"2,000 to 10,000 μM"
same,concentrations at which fluorescence intensity of HSA decreased,"[3]; PBS pH 7.4, 298 K, 1 μM HSA","2,000 to 10,000 μM"
same,fluorescence quenching mechanism,[3],dynamic quenching mechanism
same,Gibbs binding free energy change ΔG,"[3]; pH 6.0, 298 K",-14.27 kJ/mol
same,Stern-Volmer quenching constant KSV ± SE,"[3]; pH 6.0, 298 K",1.2621 ± 0.19 × 10^3 L mole^−1
same,number of binding site n ± SE,"[3]; pH 6.0, 298 K",0.7071 ± 0.08
same,quenching rate constant Kq ± SE,"[3]; pH 6.0, 298 K",0.2524 ± 0.04 × 10^12 L. mole^−1 s^−1
same,Gibbs binding free energy change ΔG,"[3]; pH 6.0, 310 K",-13.01 kJ/mol
same,Stern-Volmer quenching constant KSV ± SE,"[3]; pH 6.0, 310 K",1.4092 ± 0.09 × 10^3 L mole^−1
same,number of binding site n ± SE,"[3]; pH 6.0, 310 K",0.6174 ± 0.08
same,quenching rate constant Kq ± SE,"[3]; pH 6.0, 310 K",0.2818 ± 0.02 × 10^12 L. mole^−1 s^−1
same,enthalpy change ΔH,[3]; pH 6.0,-45.59 kJ/mol
same,entropy change ΔS,[3]; pH 6.0,−105.08 J. mol^−1 K^−1
same,Gibbs binding free energy change ΔG,"[3]; pH 7.4, 298 K",-11.45 kJ/mol
same,Stern-Volmer quenching constant KSV ± SE,"[3]; pH 7.4, 298 K",0.7564 ± 0.03 × 10^3 L mole^−1
same,number of binding site n ± SE,"[3]; pH 7.4, 298 K",0.5786 ± 0.03
same,quenching rate constant Kq ± SE,"[3]; pH 7.4, 298 K",0.1513 ± 0.01 × 10^12 L. mole^−1 s^−1
same,Gibbs binding free energy change ΔG,"[3]; pH 7.4, 310 K",-9.82 kJ/mol
same,Stern-Volmer quenching constant KSV ± SE,"[3]; pH 7.4, 310 K",0.8312 ± 0.09 × 10^3 L mole^−1
same,number of binding site n ± SE,"[3]; pH 7.4, 310 K",0.3816 ± 0.09
same,quenching rate constant Kq ± SE,"[3]; pH 7.4, 310 K",0.1662 ± 0.02 × 10^12 L. mole^−1 s^−1
same,enthalpy change ΔH,[3]; pH 7.4,-52.11 kJ/mol
same,entropy change ΔS,[3]; pH 7.4,−136.42 J. mol^−1 K^−1
same,Gibbs binding free energy change ΔG,"[3]; pH 8.0, 298 K",-12.84 kJ/mol
same,Stern-Volmer quenching constant KSV ± SE,"[3]; pH 8.0, 298 K",0.7592 ± 0.06 × 10^3 L mole^−1
same,number of binding site n ± SE,"[3]; pH 8.0, 298 K",0.6340 ± 0.04
same,quenching rate constant Kq ± SE,"[3]; pH 8.0, 298 K",0.1518 ± 0.01 × 10^12 L. mole^−1 s^−1
same,Gibbs binding free energy change ΔG,"[3]; pH 8.0, 310 K",-12.51 kJ/mol
same,Stern-Volmer quenching constant KSV ± SE,"[3]; pH 8.0, 310 K",1.0384 ± 0.07 × 10^3 L mole^−1
same,number of binding site n ± SE,"[3]; pH 8.0, 310 K",0.5257 ± 0.08
same,quenching rate constant Kq ± SE,"[3]; pH 8.0, 310 K",0.2077 ± 0.01 × 10^12 L. mole^−1 s^−1
same,enthalpy change ΔH,[3]; pH 8.0,-21.18 kJ/mol
same,entropy change ΔS,[3]; pH 8.0,−27.97 J. mol^−1 K^−1
same,morphological changes in treated cells,K562 cancer cells,"rough cells, shrinking cells, irregular shape cells, and membrane blebbing"
same,cell viability percentage vs control group,"[4]; 0.01, 0.05, 0.1, 0.5, and 1 mM",did not significantly change
same,"viability at 48 h, 5 mM",[5],79.8 ± 3.98%
same,"viability at 48 h, 10 mM",[5],70.6 ± 2.93%
same,"viability at 72 h, 5 mM",[5],81.3 ± 6.51%
same,"viability at 72 h, 10 mM",[5],58 ± 5.46%
same,"viability at 96 h, 5 mM",[5],82.9 ± 5.89%
same,"viability at 96 h, 10 mM",[5],56.7 ± 18.2%
